These results are taken from ChEMBL document CHEMBL2311502, “Discovery of novel and ligand-efficient inhibitors of Plasmodium falciparum and Plasmodium vivax N-myristoyltransferase” (J Med Chem, 2013).

SMILES strings stand for the structures. Active and inactive are the calls of the source. The rule behind the calls is not given here. A value given as a limit tells only on which side of the number the result lay.

The first assay addresses T1, Glycylpeptide N-tetradecanoyltransferase (Plasmodium falciparum (isolate 3D7), UniProt Q8ILW6).
T1 sequence (Q8ILW6 whole entry): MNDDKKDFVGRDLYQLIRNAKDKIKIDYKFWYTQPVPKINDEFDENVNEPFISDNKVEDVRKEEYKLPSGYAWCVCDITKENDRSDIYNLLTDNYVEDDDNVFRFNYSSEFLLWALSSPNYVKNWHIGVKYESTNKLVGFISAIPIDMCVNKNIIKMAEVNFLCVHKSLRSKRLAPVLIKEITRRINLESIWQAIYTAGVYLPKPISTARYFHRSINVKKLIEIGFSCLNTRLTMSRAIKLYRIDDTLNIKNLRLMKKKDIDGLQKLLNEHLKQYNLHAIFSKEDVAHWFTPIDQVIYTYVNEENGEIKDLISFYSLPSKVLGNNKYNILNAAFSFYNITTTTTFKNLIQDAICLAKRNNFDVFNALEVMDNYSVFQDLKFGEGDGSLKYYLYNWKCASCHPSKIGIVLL
Put plainly: Binding affinity to Plasmodium falciparum NMT using GSNKSKPKDASQRRR-NH2 as substrate after 10 to 20 mins by CPM fluorescence assay.
Conditions: not given
Summed up:
(§1)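 Ki derived from enzyme IC50 by the Cheng–Prusoff equation, which corrects for the differing Michaelis constants of each NMT. Each IC50 is the mean of two or more determinations.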
`O=C(NCc1ccccc1)c1sc2ccccc2c1OC1CCNCC1` registered an inhibitory constant (Ki) of 10.7 µM.
On the same count and under the same terms, with `COc1cccc(COC(=O)c2sc3ccccc3c2OC2CCNCC2)c1` the figure was 0.83 µM.
`O=C(OCc1ccccc1)c1sc2ccccc2c1OC1CCNCC1`: affinity was put at a Ki of 3.37 µM.
On the same count and under the same terms, under `COc1cccc(CNC(=O)c2sc3ccccc3c2OC2CCNCC2)c1` stands greater than 100 µM.
For `CCOC(=O)c1oc2ccccc2c1OC1CCNCC1`, the inhibition constant (Ki) is 4.47 µM.
Same read-out and setting: with `CCOC(=O)c1oc2cccc(OC3CCNCC3)c2c1C` the figure was 13.6 µM; with `CCOC(=O)c1sc2ccccc2c1OC1CCNCC1`, 1.3 µM.

For a further assay, the target named is T2, Glycylpeptide N-tetradecanoyltransferase 1 (Homo sapiens, UniProt P30419).
T2 sequence (P30419 whole entry): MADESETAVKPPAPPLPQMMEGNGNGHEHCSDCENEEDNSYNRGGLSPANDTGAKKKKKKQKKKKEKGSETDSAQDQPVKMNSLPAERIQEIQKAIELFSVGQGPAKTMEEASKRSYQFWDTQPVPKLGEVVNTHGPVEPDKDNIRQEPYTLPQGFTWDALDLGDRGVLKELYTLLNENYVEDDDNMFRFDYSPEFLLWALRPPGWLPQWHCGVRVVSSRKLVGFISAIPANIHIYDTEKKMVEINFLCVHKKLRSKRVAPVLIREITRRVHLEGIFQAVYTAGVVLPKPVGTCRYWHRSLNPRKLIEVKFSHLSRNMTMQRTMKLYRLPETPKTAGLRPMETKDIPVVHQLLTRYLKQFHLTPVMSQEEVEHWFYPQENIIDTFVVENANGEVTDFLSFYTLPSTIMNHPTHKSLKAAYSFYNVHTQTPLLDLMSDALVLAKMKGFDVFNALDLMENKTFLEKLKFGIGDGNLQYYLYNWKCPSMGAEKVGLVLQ
Put plainly: Binding affinity to human NMT1 after 10 to 20 mins by CPM fluorescence assay.
Conditions: not given
A digest of the protocol: as §1
In turn, `O=C(NCc1ccccc1)c1sc2ccccc2c1OC1CCNCC1` registered an inhibitory constant (Ki) of 4.76 µM.
For `O=C(OCc1ccccc1)c1sc2ccccc2c1OC1CCNCC1`, the Ki was determined as 4.41 µM.
On the same count and under the same terms, under `COc1cccc(CNC(=O)c2sc3ccccc3c2OC2CCNCC2)c1` stands greater than 100 µM; under `CCOC(=O)c1oc2ccccc2c1OC1CCNCC1`, greater than 100 µM; under `CCOC(=O)c1oc2cccc(OC3CCNCC3)c2c1C`, greater than 100 µM.
Regarding `CCOC(=O)c1sc2ccccc2c1OC1CCNCC1`, the inhibition constant Ki is greater than 100 µM.

For another assay, the target named is Glycylpeptide N-tetradecanoyltransferase 1 (Homo sapiens) (UniProt P30419). The assay is described as follows: Inhibition of human NMT1.
Conditions: not given
For the compound `O=C(NCc1ccccc1)c1sc2ccccc2c1OC1CCNCC1`, the “inhibition activity call (active/not active)” value was “Active”.
The same measure, in the same setting: under `COc1cccc(COC(=O)c2sc3ccccc3c2OC2CCNCC2)c1` stands “Active”.
For the compound `O=C(OCc1ccccc1)c1sc2ccccc2c1OC1CCNCC1`, the “inhibition activity call (active/not active)” value is “Active”.
For the compound `COc1cccc(CNC(=O)c2sc3ccccc3c2OC2CCNCC2)c1`, the “inhibition activity call (active/not active)” value is “inactive”.
The same measure, in the same setting: with `CCOC(=O)c1oc2ccccc2c1OC1CCNCC1` the entry was “inactive”.
Same read-out and setting: under `CCOC(=O)c1oc2cccc(OC3CCNCC3)c2c1C` stands “inactive”; under `CCOC(=O)c1sc2ccccc2c1OC1CCNCC1`, “inactive”.

Test system in another assay: not listed separately
The assay is described as follows: Binding affinity to recombinant Plasmodium vivax NMT using GSNKSKPKDASQRRR-NH2 as substrate after 10 to 20 mins by CPM fluorescence assay.
Conditions: not given
Summed up: as §1
`O=C(NCc1ccccc1)c1sc2ccccc2c1OC1CCNCC1`: the inhibition constant (Ki) was 1320 nM.
On the same count and under the same terms, with `O=C(OCc1ccccc1)c1sc2ccccc2c1OC1CCNCC1` the figure was 2160 nM.
Still for that read-out and setting: with `COc1cccc(CNC(=O)c2sc3ccccc3c2OC2CCNCC2)c1` the figure was 2700 nM; with `CCOC(=O)c1oc2ccccc2c1OC1CCNCC1`, 1740 nM; with `CCOC(=O)c1oc2cccc(OC3CCNCC3)c2c1C`, 14900 nM.
In the case of `CCOC(=O)c1sc2ccccc2c1OC1CCNCC1`, the inhibition constant Ki amounted to 1320 nM.

A further assay has as its system Plasmodium falciparum. The assay is described as follows: Antiplasmodium activity against Chloroquine-sensitive later trophozoite form of Plasmodium falciparum 3D7 assessed as parasite growth inhibition after 48 hrs by FACS flow cytometric analysis. The assay is classed as functional, organism-based. The note with it: 3D7, 48 h.
Turning to `O=C(NCc1ccccc1)c1sc2ccccc2c1OC1CCNCC1`, the half-maximal effective concentration (EC50) stood at 8.1 µM.
`COc1cccc(COC(=O)c2sc3ccccc3c2OC2CCNCC2)c1`: the 50% effective concentration (EC50) came to 2 µM.
For `O=C(OCc1ccccc1)c1sc2ccccc2c1OC1CCNCC1`, the EC50 amounted to 4.2 µM.
On to `CCOC(=O)c1oc2ccccc2c1OC1CCNCC1`, for which the half-maximal effective concentration (EC50) is 61.4 µM.
Consider `CCOC(=O)c1sc2ccccc2c1OC1CCNCC1`, for which the EC50 came to 14.6 µM.
